Assay outcomes from PubChem.
A selection: hits, their analogues and other compounds. The true share with any hit is near 3.5%.
MrgX1 agonist = agonists of human MrgX1 receptor; AID 588627; MrgX1-HEK293 cells, Fluo-4 calcium fluorescence, agonist mode; active compounds read high; 0.44% of 310,000 active; B-score at 10 µM;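 active = calcium response B-score plate-corrected fluorescence ratio at least 3 library SD, with starting fluorescence B-score inside 5 SD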
Target sequence (Q96LB2 whole entry, looked up): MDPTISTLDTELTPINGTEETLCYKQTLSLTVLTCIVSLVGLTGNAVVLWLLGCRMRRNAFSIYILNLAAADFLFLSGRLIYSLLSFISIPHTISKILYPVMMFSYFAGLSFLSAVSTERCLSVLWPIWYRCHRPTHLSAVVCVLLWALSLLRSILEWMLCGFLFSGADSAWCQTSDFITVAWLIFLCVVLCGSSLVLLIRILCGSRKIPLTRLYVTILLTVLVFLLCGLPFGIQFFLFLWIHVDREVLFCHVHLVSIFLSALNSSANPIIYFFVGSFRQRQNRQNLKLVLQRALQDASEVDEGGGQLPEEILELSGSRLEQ
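times = overnight plating, then 30 min 37 °C plus 30 min room-temperature dye loading | assay system = stable human MrgX1 HEK293 cell line | input = fifteen thousand cells per well | signal = kinetic calcium dye fluorescence, Fluo-4 NW | dosing = compound delivered in addition one of three | read-out = B-scored fluorescence response ratio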
RGS4 act = RGS4 potentiation or activation | HEK293 M3R/inducible RGS4, carbachol calcium flux Fluo4; active compounds read low | AID 463111 | 0.92% of 310,000 active | B-score at 10 µM;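 active = B-score of the integrated calcium signal more than 4 SD below the library mean, with starting fluorescence not abnormally high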;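 also: negative B-score means reduced calcium response which marks RGS4 activation or potentiation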
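Material: M3R-expressing HEK293 line, RGS4 induced by doxycycline | Schedule: Overnight RGS4 induction, 30 min dye load 37 °C, 20 min compound RT | Measured by: Fluo4 fluorescence kinetic imaging of calcium | Read-out: Integrated calcium ratio converted to B score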
MrgX1 PAM = allosterically activates human MrgX1 receptor signaling; Q96LB2; MrgX1-HEK293, Fluo-4 calcium flux, FDSS; active compounds read high; B-score at 10 µM; 0.63% of 310,000 active; AID 588675;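 active = plate-corrected calcium response at least 3 library SD above typical, normal starting fluorescence, not activating the receptor alone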;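 also: compound read alongside a low EC10 to EC30 dose of BAM8-22 agonist; peak minus trough fluorescence over baseline measured at the second addition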
RGS4 inh = human RGS4 inhibition; HEK293 M3R/RGS4 inducible, Fluo-4 calcium flux; active compounds read high; triggered by carbachol at its EC20; P49798; AID 463165; B-score at 10 µM; 0.45% of 310,000 active;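 active = B-score, a plate-corrected calcium signal, over three deviations above library mean, with baseline fluorescence within five deviations of library mean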;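 also: RGS4 expression induced by doxycycline in cells with stable M3 receptor; B-score is computed from the integrated fluorescence ratio over baseline after carbachol; higher B-score means a larger calcium signal and so more RGS4 inhibition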
Target sequence (P49798 whole entry, looked up): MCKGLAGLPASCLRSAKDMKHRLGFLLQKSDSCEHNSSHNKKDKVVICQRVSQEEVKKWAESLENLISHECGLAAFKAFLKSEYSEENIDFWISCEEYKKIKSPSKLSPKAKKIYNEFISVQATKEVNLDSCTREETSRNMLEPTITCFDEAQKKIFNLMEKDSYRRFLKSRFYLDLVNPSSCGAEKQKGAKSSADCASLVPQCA
MrgX1 antag = human MrgX1 receptor antagonism, primary screen; B-score at 10 µM; Q96LB2; MRGX1-HEK293 calcium flux, Fluo-4, BAM8-22 antagonism; active compounds read low; 1.3% of 310,000 active;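 active = calcium-response B-score plate-corrected more than 3 library SD below zero, starting fluorescence within 5 deviations, no agonist response on first addition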;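 also: peak minus trough fluorescence over baseline after final BAM8-22 challenge near maximal dose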
RGS4 act valid = confirmation of RGS4 activators; HEK293 M3R/RGS4 inducible, carbachol calcium flux Fluo4; shares compounds with RGS4 act; inhibition, % at 10 µM; AID 602282; 89% of 1,100 active;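 active = inhibition above 3 SD of the buffer control wells, cut at about 41% in these data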;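 also: signal is the integrated peak-minus-minimum Fluo4 fluorescence over baseline ratio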
M3R Ca counter = counter-screen for RGS4 activators: effect in non-induced cells; shares compounds with RGS4 act; HEK293 M3R non-induced RGS4, Fluo4 calcium flux; after carbachol challenge at its EC90; 82% of 1,100 active; inhibition, % at 10 µM; AID 602283;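 active = inhibition exceeding 3 SD of buffer-only control wells, cut at about 26% in these data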;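 also: percent drop in integrated peak-minus-baseline over baseline Fluo4 ratio after carbachol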
The depositor's hits bear a star.

For COc1cc(/C=C2\SC(=Nc3ccccc3)N(Cc3ccco3)C2=O)ccc1OC(C)C(=O)O (stereo not given) the results were MrgX1 agonist inactive, RGS4 act inactive, MrgX1 PAM inactive, RGS4 inh inactive and MrgX1 antag inactive.
For O=C(COC(=O)c1cc(S(=O)(=O)N2CCOCC2)ccc1O)NCCc1ccccc1 the results were MrgX1 agonist inactive, RGS4 act -9.5*, MrgX1 PAM inactive, RGS4 inh inactive, MrgX1 antag inactive, RGS4 act valid 0 and M3R Ca counter 0.
`COCCN=c1scc(-c2cccs2)n1/N=C(\C)c1ccco1` gave MrgX1 agonist inactive, RGS4 act inactive, MrgX1 PAM 15*, RGS4 inh inactive and MrgX1 antag inactive.
For CCCOc1ccc(OCCN2CCCC(C)C2)cc1 (stereo not given) the results were MrgX1 agonist inactive, RGS4 act -9.8*, MrgX1 PAM inactive, RGS4 inh inactive, MrgX1 antag inactive, RGS4 act valid 92* and M3R Ca counter 50*.
For O=S(=O)(Nc1c(O)ccc2ccccc12)c1cccc2ccccc12 the results were MrgX1 agonist inactive, RGS4 act inactive, MrgX1 PAM inactive, RGS4 inh inactive and MrgX1 antag inactive.
Cc1c2ccccc2cc(Cc2ccccc2)[n+]1C was read as MrgX1 agonist inactive, RGS4 act inactive, MrgX1 PAM inactive, RGS4 inh inactive and MrgX1 antag inactive.
Screening COc1ccc(-c2nc3cnccn3c2NCc2ccccc2)cc1SC1CCCCC1 returned MrgX1 agonist inactive, RGS4 act -11*, MrgX1 PAM inactive, RGS4 inh inactive, MrgX1 antag inactive, RGS4 act valid 92* and M3R Ca counter 86*.
Cc1cccc(C)c1NC(=O)COC(=O)c1cccc2c1C(=O)c1ccccc1C2=O was read as MrgX1 agonist inactive, RGS4 act inactive, MrgX1 PAM inactive, RGS4 inh inactive and MrgX1 antag inactive.
`CNc1cc(CS(=O)c2ccccc2)nc(-c2ccccc2)n1` (stereo not given) gave MrgX1 agonist inactive, RGS4 act inactive, MrgX1 PAM inactive, RGS4 inh inactive and MrgX1 antag inactive.
`OCC1(Cc2ccccc2)CCN(Cc2ccc(-c3ccco3)cc2)CC1` gave MrgX1 agonist inactive, RGS4 act -10*, MrgX1 PAM inactive, RGS4 inh inactive, MrgX1 antag inactive, RGS4 act valid 90* and M3R Ca counter 52*.
Screening Cc1cc(C)n(-c2ccc(C(=O)Nc3ccc(C)c(S(=O)(=O)N4CCOCC4)c3)cc2)n1 returned MrgX1 agonist inactive, RGS4 act -8.1*, MrgX1 PAM inactive, RGS4 inh inactive, MrgX1 antag inactive, RGS4 act valid 89* and M3R Ca counter 57*.
Screening Cc1oc(C)c2c(=O)ccc3c(c12)OC(N)=C(C#N)C3c1ccccc1Cl (stereo not given) returned MrgX1 agonist inactive, RGS4 act inactive, MrgX1 PAM inactive, RGS4 inh inactive and MrgX1 antag inactive.
`CCCCCCCn1ccc(=N)cc1` gave MrgX1 agonist inactive, RGS4 act -9.2*, MrgX1 PAM inactive, RGS4 inh inactive, MrgX1 antag inactive, RGS4 act valid 69* and M3R Ca counter 30*.
O=C(c1cccs1)N1CCCC(c2nc3c(nnn3Cc3c(Cl)cccc3Cl)c(=O)[nH]2)C1 (stereo not given) was read as MrgX1 agonist inactive, RGS4 act -8.3*, MrgX1 PAM inactive, RGS4 inh inactive, MrgX1 antag inactive, RGS4 act valid 52* and M3R Ca counter 84*.
`CC(C)(O)C#Cc1ccc(CN2CCN(C3CCCCC3)C(CCO)C2)s1` (stereo not given) gave MrgX1 agonist inactive, RGS4 act -7.8*, MrgX1 PAM inactive, RGS4 inh inactive, MrgX1 antag inactive, RGS4 act valid 64* and M3R Ca counter 26*.
Screening CCOc1ccccc1NC(=O)C1C2CCC3C(CCC21)C3(Cl)Cl (stereo not given) returned MrgX1 agonist inactive, RGS4 act -7.9*, MrgX1 PAM inactive, RGS4 inh inactive, MrgX1 antag inactive, RGS4 act valid 0 and M3R Ca counter 0.
`CCOC(=O)c1sc2ncnc(Nc3cccc(C(=O)O)c3)c2c1C` gave MrgX1 agonist inactive, RGS4 act inactive, MrgX1 PAM inactive, RGS4 inh inactive and MrgX1 antag inactive.
`CC1CC(C)(C)NC(=S)N1CCC(=O)N1CCc2ccccc2C1` (stereo not given) gave MrgX1 agonist inactive, RGS4 act inactive, MrgX1 PAM inactive, RGS4 inh inactive and MrgX1 antag inactive.
CCCN1CCN(S(=O)(=O)c2ccc(-n3cnnn3)cc2)CC1 was read as MrgX1 agonist inactive, RGS4 act inactive, MrgX1 PAM inactive, RGS4 inh inactive and MrgX1 antag inactive.
Screening Cc1cccc(C)c1OC(=O)CSc1nnc(-c2ccccc2O)o1 returned MrgX1 agonist inactive, RGS4 act inactive, MrgX1 PAM inactive, RGS4 inh inactive and MrgX1 antag inactive.
CC(=O)NN1C(=O)/C(=C\c2ccc(Cl)cc2)SC1=S was read as MrgX1 agonist inactive, RGS4 act -12*, MrgX1 PAM inactive, RGS4 inh inactive, MrgX1 antag inactive, RGS4 act valid 0 and M3R Ca counter 0.
CC(C(=O)NCC1(c2ccccc2)CCCC1)N1CCCC1 (stereo not given) was read as MrgX1 agonist inactive, RGS4 act -7.9*, MrgX1 PAM inactive, RGS4 inh inactive, MrgX1 antag inactive, RGS4 act valid 64* and M3R Ca counter 84*.
`CN(C)C(=O)CSc1nnc(-c2cc(-c3cccs3)nc3ccccc23)o1` gave MrgX1 agonist inactive, RGS4 act -8.3*, MrgX1 PAM inactive, RGS4 inh inactive, MrgX1 antag inactive, RGS4 act valid 76* and M3R Ca counter 45*.
CC(C)OCCCN(C)C1CCN(S(=O)(=O)c2ccc(-c3cc(C(F)(F)F)no3)s2)CC1 was read as MrgX1 agonist inactive, RGS4 act -7.7*, MrgX1 PAM inactive, RGS4 inh inactive, MrgX1 antag inactive, RGS4 act valid 49* and M3R Ca counter 84*.
CC(Sc1nc2c(c(=O)[nH]1)CCCC2)C(=O)Nc1ccccc1C#N (stereo not given) was read as MrgX1 agonist inactive, RGS4 act inactive, MrgX1 PAM inactive, RGS4 inh inactive and MrgX1 antag inactive.
`COc1ccc(/C=C/C(=O)Oc2cccc(/C=N/NC(=O)c3cccc(F)c3)c2)cc1` gave MrgX1 agonist inactive, RGS4 act inactive, MrgX1 PAM inactive, RGS4 inh inactive and MrgX1 antag inactive.
